ChEMBL document CHEMBL1156438, “Resolvin D1 and its aspirin-triggered 17R epimer. Stereochemical assignments, anti-inflammatory properties, and enzymatic inactivation” (J Biol Chem, 2007)
pEC50: −log10 of the molar value. The source made the active and inactive calls. The calls are words filed in the database; no cut-off is given here.

How the values were obtained:
[1] = Antiinflammatory activity in human polymorphonuclear leukocytes assessed as inhibition of n-formylmethionylleucylphenylalanine-stimulated transendothelial migration at 10 nM after 15 mins; type: functional; parameters: scale not given: the % may be the effect or the level left
Method in brief: (§1)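 Human PMNs from venous blood (Histopaque 1077/1119 double gradient, NH4Cl lysis, >90% pure) in HBSS pH 7.4, preincubated 15 min at room temperature with 0–1000 nm compound; 10^6 cells added atop HMEC-1 monolayers on Transwell inserts; 100 nm fMLP lower chamber; migration 30 min, 37 °C, quantified by MPO; expressed as % reduction versus untreated PMNs.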

Mus musculus [2] = experiment: Antiinflammatory activity in iv dosed FVB mouse peritonitis model assessed as reduction in zymosan-induced polymorphonuclear leukocyte infiltration at after 4 hrs; type: functional, organism-based
[3] = Antiinflammatory activity in human polymorphonuclear leukocytes assessed as inhibition of n-formylmethionylleucylphenylalanine-stimulated transendothelial migration at 1 uM after 15 mins; type: functional; parameters: scale not given: the % may be the effect or the level left; method in brief: as §1
[4] = Antiinflammatory activity in human polymorphonuclear leukocytes assessed as inhibition of n-formylmethionylleucylphenylalanine-stimulated transendothelial migration after 15 mins; details: 0.25 h
Mus musculus [5] = experiment: Antiinflammatory activity in FVB mouse peritonitis model assessed as reduction in zymosan-induced polymorphonuclear leukocyte infiltration at 100 ng, iv after 4 hrs; type: functional; parameters: scale not given: the % may be the effect or the level left
Method in brief: (§2)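 Male FVB mice, 6–8 weeks, isoflurane-anesthetized; compounds as carboxymethyl esters given iv by tail vein in 100 μl saline (0.05–50 μgkg–1 range), then zymosan A 1 mg/ml ip. Peritoneal lavage at 4 h; cells counted after trypan blue, differentials by Wright-Giemsa cytospin; reduction versus saline vehicle plus zymosan; mean ± S.E., n = 3.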

Mus musculus [6] = experiment: Antiinflammatory activity in FVB mouse peritonitis model assessed as reduction in zymosan-induced total leukocyte infiltration at 10 ng, iv after 4 hrs; type: functional; parameters: scale not given: the % may be the effect or the level left; method in brief: as §2
Mus musculus [7] = experiment: Antiinflammatory activity in FVB mouse peritonitis model assessed as reduction in zymosan-induced polymorphonuclear leukocyte infiltration at 1 ng, iv after 4 hrs; type: functional, organism-based; method in brief: as §2
Mus musculus [8] = experiment: Antiinflammatory activity in FVB mouse peritonitis model assessed as reduction in zymosan-induced polymorphonuclear leukocytes infiltration at 10 ng, iv after 4 hrs; type: functional; parameters: scale not given: the % may be the effect or the level left; method in brief: as §2

| pEC50 [4] | Compound | Activity [1] | Activity (Mus musculus [2]) | Activity [3] | Activity (Mus musculus [5]) | Activity (Mus musculus [6]) | Activity (Mus musculus [7]) | Activity (Mus musculus [8]) |
| --- | --- | --- | --- | --- | --- | --- | --- | --- |
| 7.52 | CC/C=C\C[C@@H](O)/C=C/C=C\C=C\C=C\[C@@H](O)[C@@H](O)C/C=C\CCC(=O)O | 50% | Dose-dependent effect | 65% | 35% | 23% | Active |  |
|  | CC/C=C\C[C@@H](O)/C=C/C=C\C=C\C=C\C(=O)[C@@H](O)C/C=C\CCC(=O)O |  |  |  |  |  |  | 41% |
|  | CC/C=C\CC(=O)/C=C/C=C\C=C\C=C\[C@@H](O)[C@@H](O)C/C=C\CCC(=O)O |  |  |  |  |  |  | inactive |
| 7.52 | CC/C=C\C[C@H](O)/C=C/C=C\C=C\C=C\[C@@H](O)[C@@H](O)C/C=C\CCC(=O)O | 50% | Dose-dependent effect |  | 35% | 8% | Active |  |
